# Test results from ChEMBL document CHEMBL4689842, “EUbOPEN Chemogenomics Library wave 1” (2021).
# System: U2OS
# Test: Multiplex assay against U2OS
# Format: toxicity, cell-based
# Details: human
# Outline: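 Per cents of healthy-nucleus cells form the tubulin, mitochondrial-mass and membrane-permeability phenotype values. Live cells were stained at seeding with Hoechst33342, BioTracker Green Microtubule Cytoskeleton Dye, MitoTracker Red and Annexin V Alexa Fluor 680. After compound addition they were imaged on a CQ1 microscope at 37°C and 5% CO2, and CellPathfinder machine-learning gating split them into Hoechst high-intensity objects or normal cells, normal cells into healthy, pyknosed or fragmented nuclei, and pyknosed cells into mitotic or apoptotic.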
# [1] = 12 h, 1 µM, compound concentration 1 uM, replicate 1
# [2] = 12 h, 1 µM, compound concentration 1 uM, replicate 2
# [3] = 12 h, 10 µM, compound concentration 10 uM, replicate 1
# [4] = 12 h, 10 µM, compound concentration 10 uM, replicate 2
# [5] = 24 h, 1 µM, compound concentration 1 uM, replicate 1
# [6] = 24 h, 1 µM, compound concentration 1 uM, replicate 2
# [7] = 24 h, 10 µM, compound concentration 10 uM, replicate 1
# [8] = 24 h, 10 µM, compound concentration 10 uM, replicate 2
# [9] = 48 h, 1 µM, compound concentration 1 uM, replicate 1
# [10] = 48 h, 1 µM, compound concentration 1 uM, replicate 2
# [11] = 48 h, 10 µM, compound concentration 10 uM, replicate 1
# [12] = 48 h, 10 µM, compound concentration 10 uM, replicate 2
structure (smiles),measurement,setting,value
CN1CCC[C@@H]1CCO[C@](C)(c1ccccc1)c1ccc(Cl)cc1.O=C(O)/C=C/C(=O)O [CLEMASTINE FUMARATE],Population Apoptotic (%),[1],50%
same,Population Fragmented Nuclei (%),[1],12%
same,Population Healthy Nuclei (%),[1],72%
same,Population Hoechst High Intensity Objects (%),[1],11%
same,Population Membrane Permeable-Phenotype (%),[1],5%
same,Population Mitochondria Different-Phenotype (%),[1],18%
same,Population Mitotic Cells (%),[1],50%
same,Population Normal (%),[1],88%
same,Population Pyknosed Nuclei (%),[1],14%
same,Population Tubulin-Different-Phenotype (%),[1],12%
same,Total Cell Count,[1],108
same,Population Fragmented Nuclei (%),[2],15%
same,Population Healthy Nuclei (%),[2],76%
same,Population Hoechst High Intensity Objects (%),[2],1%
same,Population Membrane Permeable-Phenotype (%),[2],3%
same,Population Mitochondria Different-Phenotype (%),[2],6%
same,Population Normal (%),[2],98%
same,Population Pyknosed Nuclei (%),[2],7%
same,Population Tubulin-Different-Phenotype (%),[2],3%
same,Total Cell Count,[2],78
same,Population Apoptotic (%),[3],50%
same,Population Fragmented Nuclei (%),[3],24%
same,Population Hoechst High Intensity Objects (%),[3],18%
same,Population Membrane Permeable-Phenotype (%),[3],13%
same,Population Mitochondria Different-Phenotype (%),[3],97%
same,Population Mitotic Cells (%),[3],50%
same,Population Normal (%),[3],81%
same,Population Pyknosed Nuclei (%),[3],34%
same,Population Tubulin-Different-Phenotype (%),[3],83%
same,Total Cell Count,[3],127
same,Population Apoptotic (%),[4],85%
same,Population Fragmented Nuclei (%),[4],19%
same,Population Healthy Nuclei (%),[4],41%
same,Population Hoechst High Intensity Objects (%),[4],21%
same,Population Membrane Permeable-Phenotype (%),[4],6%
same,Population Mitochondria Different-Phenotype (%),[4],86%
same,Population Mitotic Cells (%),[4],14%
same,Population Normal (%),[4],78%
same,Population Pyknosed Nuclei (%),[4],38%
same,Population Tubulin-Different-Phenotype (%),[4],40%
same,Total Cell Count,[4],46
same,Population Apoptotic (%),[5],55%
same,Population Fragmented Nuclei (%),[5],7%
same,Population Healthy Nuclei (%),[5],85%
same,Population Hoechst High Intensity Objects (%),[5],6%
same,Population Membrane Permeable-Phenotype (%),[5],5%
same,Population Mitochondria Different-Phenotype (%),[5],9%
same,Population Mitotic Cells (%),[5],44%
same,Population Normal (%),[5],93%
same,Population Pyknosed Nuclei (%),[5],7%
same,Population Tubulin-Different-Phenotype (%),[5],13%
same,Total Cell Count,[5],135
same,Population Apoptotic (%),[6],18%
same,Population Fragmented Nuclei (%),[6],14%
same,Population Healthy Nuclei (%),[6],70%
same,Population Hoechst High Intensity Objects (%),[6],0%
same,Population Mitochondria Different-Phenotype (%),[6],13%
same,Population Mitotic Cells (%),[6],81%
same,Population Normal (%),[6],99%
same,Population Pyknosed Nuclei (%),[6],15%
same,Population Tubulin-Different-Phenotype (%),[6],6%
same,Total Cell Count,[6],107
same,Population Apoptotic (%),[7],64%
same,Population Fragmented Nuclei (%),[7],33%
same,Population Healthy Nuclei (%),[7],35%
same,Population Hoechst High Intensity Objects (%),[7],10%
same,Population Membrane Permeable-Phenotype (%),[7],21%
same,Population Mitochondria Different-Phenotype (%),[7],100%
same,Population Mitotic Cells (%),[7],35%
same,Population Normal (%),[7],90%
same,Population Pyknosed Nuclei (%),[7],31%
same,Population Tubulin-Different-Phenotype (%),[7],68%
same,Total Cell Count,[7],120
same,Population Apoptotic (%),[8],76%
same,Population Fragmented Nuclei (%),[8],21%
same,Population Healthy Nuclei (%),[8],36%
same,Population Hoechst High Intensity Objects (%),[8],12%
same,Population Membrane Permeable-Phenotype (%),[8],26%
same,Population Mitochondria Different-Phenotype (%),[8],86%
same,Population Mitotic Cells (%),[8],23%
same,Population Normal (%),[8],87%
same,Population Pyknosed Nuclei (%),[8],41%
same,Population Tubulin-Different-Phenotype (%),[8],26%
same,Total Cell Count,[8],47
same,Population Apoptotic (%),[9],38%
same,Population Hoechst High Intensity Objects (%),[9],3%
same,Population Membrane Permeable-Phenotype (%),[9],4%
same,Population Mitochondria Different-Phenotype (%),[9],11%
same,Population Mitotic Cells (%),[9],61%
same,Population Normal (%),[9],96%
same,Population Pyknosed Nuclei (%),[9],10%
same,Population Tubulin-Different-Phenotype (%),[9],6%
same,Total Cell Count,[9],184
same,Population Apoptotic (%),[10],31%
same,Population Fragmented Nuclei (%),[10],5%
same,Population Healthy Nuclei (%),[10],84%
same,Population Hoechst High Intensity Objects (%),[10],1%
same,Population Membrane Permeable-Phenotype (%),[10],5%
same,Population Mitochondria Different-Phenotype (%),[10],13%
same,Population Mitotic Cells (%),[10],68%
same,Population Normal (%),[10],98%
same,Population Pyknosed Nuclei (%),[10],9%
same,Population Tubulin-Different-Phenotype (%),[10],15%
same,Total Cell Count,[10],164
same,Population Apoptotic (%),[11],83%
same,Population Fragmented Nuclei (%),[11],33%
same,Population Healthy Nuclei (%),[11],25%
same,Population Hoechst High Intensity Objects (%),[11],11%
same,Population Membrane Permeable-Phenotype (%),[11],3%
same,Population Mitochondria Different-Phenotype (%),[11],80%
same,Population Mitotic Cells (%),[11],16%
same,Population Normal (%),[11],88%
same,Population Pyknosed Nuclei (%),[11],41%
same,Population Tubulin-Different-Phenotype (%),[11],50%
same,Total Cell Count,[11],117
same,Population Apoptotic (%),[12],54%
same,Population Fragmented Nuclei (%),[12],25%
same,Population Healthy Nuclei (%),[12],46%
same,Population Hoechst High Intensity Objects (%),[12],15%
same,Population Membrane Permeable-Phenotype (%),[12],44%
same,Population Mitochondria Different-Phenotype (%),[12],72%
same,Population Mitotic Cells (%),[12],45%
same,Population Normal (%),[12],84%
same,Population Pyknosed Nuclei (%),[12],28%
same,Population Tubulin-Different-Phenotype (%),[12],55%
same,Total Cell Count,[12],46
